ChEMBL document CHEMBL1123886 (J Med Chem, 1987)
Activity calls are given as the source filed them. The calls are words filed in the database; no cut-off is given here.

Experiments:
poly[d(A-T)] = experiment: Binding constant for poly[d(A-T)] by ethidium bromide displacement
HCT-8 = experiment: Ability to inhibit the growth of human colon tumor HCT-8 cells in vitro.; format: functional, cell-based
Outline: (§1)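 Cultured leukemia L1210 or human colon tumor HCT-8 cells were exposed to drug for 40 h.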

P388/ADR [1] = experiment: Optimal dose required to inhibit the P388/ADR cells in vivo after intraperitoneal administration.; format: functional, Mus musculus; design: unit: mg/kg/day
P388 [2] = experiment: Optimal dose required to inhibit the P388 intraperitoneal administration.; format: functional, Mus musculus; design: unit: mg/kg/day
[3] = tested on: Lewis lung carcinoma cell line; experiment: Optimal dose to inhibit the LL (Lewis lung carcinoma model) cells in vivo after intraperitoneal administration.; format: functional, Mus musculus; design: unit: mg/kg/day
Outline: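 Mice were inoculated iv with 10^6 Lewis lung carcinoma cells. OD is the optimal dose in mg/kg per day. Lifespan increase above 40% is significant, and long-term survival was scored at 60 days.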

P388 [4] = experiment: Percent increase in life span of the drug-treated tumor-bearing animals vs nontreated tumor-bearing controls with P388 leukemia cells.; format: functional, Mus musculus
Outline: (§2)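 Groups of 6. Optimal dose is in mg/kg per day. ILSmax is the % lifespan increase over untreated tumor-bearing controls at the optimal dose; above 20% counted significant. Cures are 50-day survivors.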

[5] = tested on: Lewis lung carcinoma cell line; experiment: Percent increase in life span, of the drug-treated tumor-bearing animals vs nontreated tumor-bearing controls with LL (Lewis lung carcinoma model) cells.; format: functional, Mus musculus
Outline: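 Groups of 6. Optimal dose is in mg/kg per day. ILSmax is the % lifespan increase over untreated tumor-bearing controls at the optimal dose; above 40% counted significant. Cures are 60-day survivors.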

[6] = Lipophilicity (Rm).; format: physicochemical
P388/ADR [7] = experiment: Percent increase in life span, of the drug-treated tumor-bearing animals vs nontreated tumor-bearing controls with P388/ADR cells.; format: functional, Mus musculus
Outline: as §2

L1210 = experiment: Ability to inhibit the growth of leukemia L1210 cells in vitro.; format: functional, cell-based; settings: Mus musculus
Outline: as §1

Mus musculus = organism: Mus musculus; experiment: Percent increase in life span of the drug treated tumor bearing animals vs nontreated tumor bearing controls was determined against P388/ADR cells;NA= not active; format: functional, organism-based
Outline: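 Mice were inoculated ip with 10^6 P388 or ADR/P388 cells. OD is the optimal dose in mg/kg per day. ILSmax is the % lifespan increase over untreated tumor-bearing controls at the OD; above 20% is significant. Long-term survival was scored at 50 days.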

CNc1cc(NC(=O)OC)ccc1Nc1c2ccccc2nc2c(F)cccc12
Log K (poly[d(A-T)]): 5.82
IC50 (HCT-8): 2800 nM
OD (P388/ADR [1]): 100
OD (P388 [2]): 65
OD [3]: 65
ILS max (P388 [4]): 103
ILS max [5]: 77
Rm [6]: 0.37
ILS max (P388/ADR [7]): 43
IC50 (L1210): 1400 nM

CNc1cc(NC(=O)OC)ccc1Nc1c2ccccc2nc2c(C(N)=O)cccc12
Log K (poly[d(A-T)]): 6
IC50 (HCT-8): 3600 nM
OD (P388/ADR [1]): 100
OD (P388 [2]): 100
OD [3]: 65
ILS max (P388 [4]): 32
Rm [6]: 0.06
IC50 (L1210): 1600 nM

CNc1cc(NC(=O)OC)ccc1Nc1c2ccccc2nc2c(OC)cccc12
Log K (poly[d(A-T)]): 6.57
IC50 (HCT-8): 630 nM
OD (P388/ADR [1]): 30
OD (P388 [2]): 30
OD [3]: 30
ILS max (P388 [4]): 98
ILS max [5]: 167
Rm [6]: 0.41
ILS max (P388/ADR [7]): 35
IC50 (L1210): 540 nM

CNc1cc(NC(=O)OC)ccc1Nc1c2ccccc2nc2c(C)cccc12
Log K (poly[d(A-T)]): 6.74
IC50 (HCT-8): 190 nM
OD (P388/ADR [1]): 20
OD (P388 [2]): 13.3
OD [3]: 20
ILS max (P388 [4]): 114
ILS max [5]: 122
Rm [6]: 0.56
ILS max (P388/ADR [7]): 43
IC50 (L1210): 101 nM

CNc1cc(NC(=O)OC)ccc1Nc1c2ccc(Br)cc2nc2c(C)cccc12
Log K (poly[d(A-T)]): 7.52
IC50 (HCT-8): 230 nM
OD (P388/ADR [1]): 45
OD (P388 [2]): 45
OD [3]: 30
ILS max (P388 [4]): 286
ILS max [5]: 82
Rm [6]: 0.69
ILS max (P388/ADR [7]): 42
IC50 (L1210): 180 nM

CNc1cc(NS(C)(=O)=O)ccc1Nc1c2ccccc2nc2ccccc12
OD (P388/ADR [1]): 13.3
ILS max (Mus musculus): inactive
Rm [6]: 0.17

CN(C)c1cc(NS(C)(=O)=O)ccc1Nc1c2ccccc2nc2ccccc12
OD (P388/ADR [1]): 100
OD (P388 [2]): 166
Rm [6]: 0.41
ILS max (P388/ADR [7]): 41

CNc1cc(NC(=O)OC)ccc1Nc1c2ccccc2nc2cc(Cl)ccc12
Log K (poly[d(A-T)]): 6.13
IC50 (HCT-8): 550 nM
OD (P388/ADR [1]): 65
OD (P388 [2]): 65
OD [3]: 45
ILS max (P388 [4]): 104
ILS max [5]: 92
Rm [6]: 0.73
ILS max (P388/ADR [7]): 35
IC50 (L1210): 174 nM

CNc1cc(NC(=O)OC)ccc1Nc1c2ccc(Br)cc2nc2c(OC)cccc12
Log K (poly[d(A-T)]): 6.43
OD (P388/ADR [1]): 65
OD (P388 [2]): 65
OD [3]: 100
ILS max (P388 [4]): 98
ILS max [5]: 31
Rm [6]: 0.55
ILS max (P388/ADR [7]): 20
IC50 (L1210): 360 nM

CNc1cc(NC(=O)OC)ccc1Nc1c2ccc(F)cc2nc2c(C)cccc12
Log K (poly[d(A-T)]): 7.37
IC50 (HCT-8): 610 nM
OD (P388/ADR [1]): 65
OD (P388 [2]): 65
OD [3]: 45
ILS max (P388 [4]): 43
ILS max [5]: 126
Rm [6]: 0.52
ILS max (P388/ADR [7]): 47
IC50 (L1210): 520 nM

CNc1cc(NC(=O)OC)ccc1Nc1c2ccc(C)cc2nc2c(C)cccc12
Log K (poly[d(A-T)]): 6.95
IC50 (HCT-8): 80 nM
OD (P388/ADR [1]): 13.3
OD (P388 [2]): 20
OD [3]: 20
ILS max (P388 [4]): 181
ILS max [5]: 171
Rm [6]: 0.51
ILS max (P388/ADR [7]): 33
IC50 (L1210): 44 nM

CNc1cc(NC(=O)OC)ccc1Nc1c2ccccc2nc2cc(Br)ccc12
Log K (poly[d(A-T)]): 6.87
IC50 (HCT-8): 800 nM
OD (P388/ADR [1]): 45
OD (P388 [2]): 45
OD [3]: 45
ILS max (P388 [4]): 101
ILS max [5]: 86
Rm [6]: 0.7
ILS max (P388/ADR [7]): 29
IC50 (L1210): 341 nM

CNc1cc(NC(=O)OC)ccc1Nc1c2ccccc2nc2cc(OC)ccc12
Log K (poly[d(A-T)]): 6.74
IC50 (HCT-8): 330 nM
OD (P388/ADR [1]): 65
OD (P388 [2]): 45
OD [3]: 45
ILS max (P388 [4]): 108
ILS max [5]: 85
Rm [6]: 0.45
ILS max (P388/ADR [7]): 89
IC50 (L1210): 170 nM

CNc1cc(NC(=O)OC)ccc1Nc1c2ccc(C)cc2nc2c(OC)cccc12
Log K (poly[d(A-T)]): 7.34
OD (P388/ADR [1]): 45
OD (P388 [2]): 45
OD [3]: 65
ILS max (P388 [4]): 128
ILS max [5]: 107
Rm [6]: 0.61
ILS max (P388/ADR [7]): 57
IC50 (L1210): 11 nM

COc1cc(NS(C)(=O)=O)ccc1Nc1c2ccccc2nc2ccccc12 [AMSACRINE]
ILS max (Mus musculus): inactive
Rm [6]: 0.18

CNC(=O)c1cccc2c(Nc3ccc(NC(=O)OC)cc3NC)c3cccc(OC)c3nc12
Log K (poly[d(A-T)]): 6.95
OD (P388/ADR [1]): 45
OD (P388 [2]): 65
OD [3]: 65
ILS max (P388 [4]): 92
ILS max [5]: 47
Rm [6]: 0.45
ILS max (P388/ADR [7]): 31
IC50 (L1210): 1750 nM

CNc1cc(NC(=O)OC)ccc1Nc1c2ccc(Cl)cc2nc2c(OC)cccc12
Log K (poly[d(A-T)]): 6.93
IC50 (HCT-8): 1100 nM
OD (P388/ADR [1]): 100
OD (P388 [2]): 100
OD [3]: 65
ILS max (P388 [4]): 177
ILS max [5]: 133
Rm [6]: 0.54
ILS max (P388/ADR [7]): 73
IC50 (L1210): 660 nM

CNc1cc(NC(=O)OC)ccc1Nc1c2ccc(Cl)cc2nc2c(C)cccc12
Log K (poly[d(A-T)]): 7.52
IC50 (HCT-8): 330 nM
OD (P388/ADR [1]): 45
OD (P388 [2]): 45
OD [3]: 45
ILS max (P388 [4]): 173
ILS max [5]: 143
Rm [6]: 0.67
ILS max (P388/ADR [7]): 79
IC50 (L1210): 185 nM

CNc1cc(NC(=O)OC)ccc1Nc1c2ccccc2nc2cc(F)ccc12
Log K (poly[d(A-T)]): 5.77
IC50 (HCT-8): 420 nM
OD (P388/ADR [1]): 100
OD (P388 [2]): 65
OD [3]: 100
ILS max (P388 [4]): 110
ILS max [5]: 83
Rm [6]: 0.63
ILS max (P388/ADR [7]): 21
IC50 (L1210): 200 nM

CNC(=O)c1cccc2c(Nc3ccc(NC(=O)OC)cc3NC)c3ccccc3nc12
Log K (poly[d(A-T)]): 6.48
IC50 (HCT-8): 2750 nM
OD (P388/ADR [1]): 65
OD (P388 [2]): 65
OD [3]: 65
ILS max (P388 [4]): 60
ILS max [5]: 58
Rm [6]: 0.43
IC50 (L1210): 840 nM

CNC(=O)c1cccc2c(Nc3ccc(NC(=O)OC)cc3NC)c3cccc(C)c3nc12
Log K (poly[d(A-T)]): 7.12
IC50 (HCT-8): 1850 nM
OD (P388/ADR [1]): 30
OD (P388 [2]): 20
OD [3]: 30
ILS max (P388 [4]): 99
ILS max [5]: 84
Rm [6]: 0.5
ILS max (P388/ADR [7]): 35
IC50 (L1210): 1200 nM
